HUVEC prolif 384 – inhibitors of HUVEC proliferation, primary screen, cell-based, 384-well; CellTiter-Glo luminescence, 72 h; hits give low values; viability, % at 10 µM (by protocol); 86,000 tested, 1.1% active; AID 648, 2007;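 active = viability at or below 30%; inactive = viability above 30%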;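 also: 100% = median luminescence of DMSO-only cell control wells on each plate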
Fibroblast inh – antiproliferative effect on LL 47 fibroblasts – human, LL 47 cells, CellTiter-Glo luminescence, primary screen; LL 47 human lung fibroblast viability, ATP luminescence; hits give low values; viability, % at 10 µM; 85,000 tested, 1.1% active;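 active = viability at or below 50% in the single dose screen; inactive = viability above 50%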;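 also: compound exposure lasted 72 h before the ATP readout; 100% = median luminescence of untreated cell-only wells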
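Benchmarks: Cell-only wells, no compound | Test system: LL 47 human lung fibroblasts, passage 12 or lower | Input: 1,150 cells/well | Measured by: CellTiter-Glo luminescence measuring cellular ATP | Medium: IMEM, 15% FBS supplement | Schedule: Overnight attachment after seeding, then 72 h compound exposure at 37 °C | Doses: Compound addition at 0.1% DMSO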
H69AR growth 86K – proliferation blockers of H69AR lung cancer cells, primary screen, cell-based, human, 86K library | H69AR lung tumor viability, ATP luminescence, 72 h; hits give low values | viability, % at 10 µM | 85,000 tested, 6% active | AID 598, 2007;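 active = viability at or below 40%; inactive = viability above 40%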;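 also: multidrug resistant small cell line overexpressing MRP-1 efflux transporter; 100% = mean luminescence of untreated control wells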
Jurkat tox 60K – cytotoxicity toward Jurkat T cells, primary screen, cytotoxicity control, cell-based, Jurkat E6.1, 60K MLSMR library; Jurkat E6.1 viability, ATP luminescence, 48 h; inhibition, % at 4 µM; 56,000 tested, 1.2% active; AID 463, 2006;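 active = inhibition above the mean inhibition of all tested compounds plus 3 SD, cut at about 28% in these data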
* = called active by the depositor; x = no result shown. An excerpt weighted towards active compounds, which were near 6.6% of everything screened.

SMILES	HUVEC prolif 384	Fibroblast inh	H69AR growth 86K	Jurkat tox 60K
O=C(Nc1nc2ccccc2[nH]1)c1ccc(Cl)c(S(=O)(=O)N2CCCC2)c1	75	73	12*	x
O=C(NCCO)C(c1ccccc1)c1ccccc1	98	x	36*	-1
CCN(CC)S(=O)(=O)c1ccc2oc(C(=O)NCCCN3CCOCC3)c(C)c2c1	83	100	62	x
CC(Oc1ccc(Cl)cc1Cl)c1nc(-c2ccccn2)no1 (centres undefined)	77	98	75	x
Cc1ccccc1S(=O)(=O)NC1OC(=O)C(Cl)=C1Cl (centres undefined)	100	96	7.1*	4
COc1cc(C(C[N+](=O)[O-])c2c(-c3ccccc3)cc3ccccn23)cc(OC)c1OC (centres undefined)	64	34*	11*	x
C=CCn1c(SCC(=O)c2[nH]c(C)c(C(C)=O)c2C)nnc1-c1ccncc1	111	108	87	x
O=C(NCc1ccco1)C1CCN(S(=O)(=O)Cc2ccccc2)CC1	91	95	92	x
COc1ccc(OC)c(C(=O)c2ccc(C(=O)c3cc(OC)ccc3OC)cc2)c1	80	91	104	x
Cc1nn(-c2ccccc2)c(Cl)c1C1C(C#N)=C(N)OC2=C1C(=O)CC(C)(C)C2 (centres undefined)	55	71	8.8*	x
Oc1ccc(Br)cc1-c1cc(-c2ccc(Cl)cc2)n[nH]1	8.1*	39*	54	x
Cc1ccc(S(=O)(=O)CCC(=O)Nc2nc3c(s2)CCCC3)cc1	79	51	24*	x
COc1ccc(OC)c2sc(NC(=O)c3ccc(S(=O)(=O)N(C)C)cc3)nc12	64	88	21*	11
CN(CC(=O)Nc1nc2ccccc2s1)S(=O)(=O)c1ccc(Cl)cc1	67	88	36*	x
COCCNC(=O)c1ccc2c(=O)n(Cc3ccco3)c(SCC(=O)NC3CCCCC3)nc2c1	93	114	92	x
CC(C)c1nc(SCC(=O)N2CCCC2)c2ccccc2n1	84	82	29*	-1
Cc1oc(-c2ccc(Cl)cc2)nc1CN1CCC(C(=O)N2CCc3ccccc3C2)CC1	34	78	1.3*	7
COc1ccc(C(=S)N2CCCC2)cc1C	91	97	93	-6
COc1ccc(-c2cc(-c3ccccc3)c(C#N)c(S(C)(=O)=O)n2)cc1	26*	71	3.6*	x
CCc1nnc(NC(=O)c2ccncc2)s1	94	102	96	5
COc1ccc(-c2[nH]ncc2-c2ccc3c(c2)OCCO3)c(O)c1	x	x	x	8
Cc1c(C(=O)Nc2ccc(F)cc2)oc2ccc(S(=O)(=O)N3CCCC3)cc12	95	103	71	-12
CCN(CC)c1ccc(NC(=O)c2cccc(F)c2)c(C)c1	60	52	28*	x
CC(C)[C@H](NC(=O)OC(C)(C)C)c1nnc(SCC(=O)Nc2ccc(Br)cc2)o1	87	92	84	15
O=C(NC(CSCc1ccccc1)C(=O)N/N=C/c1ccc(O)cc1O)c1ccc([N+](=O)[O-])cc1 (centres undefined)	7.6*	25*	30*	x
SMILES	HUVEC prolif 384	Fibroblast inh	H69AR growth 86K	Jurkat tox 60K
O=C(c1ccco1)N1CCC(c2ccccc2)C1 (centres undefined)	92	95	87	3
Cc1cccc(C)c1OC(=O)CSc1nnc(-c2ccccc2O)o1	103	101	87	x
CC(NC(=O)c1ccccc1)c1nc2ccccc2n1Cc1ccccc1F (centres undefined)	103	92	12*	x
CCOCc1nc(N)[nH]c(=O)c1Cc1ccc(OC(C)C)cc1	88	93	99	x
CN1C(=O)/C(=C2\SC(N3CCCCCC3)=NC2=O)c2ccccc21	78	87	49	x
CCOc1ccc(NC2=NC(C(=O)NCc3ccccc3)CC(=O)N2)cc1 (centres undefined)	99	101	99	0
Cc1ccsc1C(=O)Nc1nnc(-c2ccco2)o1	68	69	41	89*
CCOc1ccc(N(CC)S(=O)(=O)c2ccc3c(c2)oc(=O)n3C)cc1	x	x	x	66*
COc1ccc2cc(C(c3nnnn3Cc3ccccc3)N3CCCCCC3)c(=O)[nH]c2c1 (centres undefined)	85	100	67	-6
Cc1nn(-c2ccc(F)cc2)c(C)c1NS(=O)(=O)c1ccc2ccccc2c1	77	96	36*	x
Brc1cccc(-c2n[nH]c(-c3ccccc3)n2)c1	61	94	40*	-1
COc1cccc(-c2nnc3sc(-c4cccs4)nn23)c1	79	96	61	x
O=C(c1cccc(S(=O)(=O)NCCOc2ccccc2)c1)N1CCN(c2ncccn2)CC1	94	90	75	8
CC[n+]1cc(-c2ccccc2)nc(N2CCOCC2)n1	27*	99	91	5
O=C/C(=C\Nc1ccc(Cl)cn1)c1nc2ccccc2o1	80	105	93	x
CC(C)n1c(SCC(N)=O)nc2c1c(=O)n(C)c(=O)n2C	87	96	92	-5
COc1ccc(C=C(C(C)=O)C(C)=O)cc1OC	89	103	22*	x
CC1(C)Cc2c(ccc3ccccc23)C(NNC(=O)c2cccnc2)=N1	92	100	84	x
Cc1cc(C)c2c(n1)sc1c(N3CCN(CCO)CC3)ncnc12	90	95	82	6
CC1=CC(C)(C)Nc2ccc(OC(=O)c3cccnc3)cc21	53	23*	2.6*	17
Clc1ccc2nc(N3CCNCC3)nc(-c3ccccc3)c2c1	4.3*	2.4*	0.8*	x
Cc1ccc(CN(Cc2cc3cc(C)ccc3[nH]c2=O)C(=O)N2CCOCC2)cc1	96	101	73	2
CN1CCN(c2ccc(Cl)cc2NC(=O)c2cccc(S(=O)(=O)N(C)C)c2)CC1	57	84	26*	2
COc1ccc(C)cc1S(=O)(=O)N(CC(=O)O)c1ccc(F)cc1	93	94	95	2
COc1ccc(OC)c(C2C(C(=O)c3ccco3)=C(O)C(=O)N2CCCN2CCOCC2)c1 (centres undefined)	92	104	85	x
SMILES	HUVEC prolif 384	Fibroblast inh	H69AR growth 86K	Jurkat tox 60K
CCn1c(SCC(=O)NCc2ccccc2)nnc1-c1c[nH]c2ccccc12	101	101	74	x
CCCc1cc(=O)[nH]c(/N=C(/NC(=O)c2ccccc2)Nc2ccc3c(c2)OCCO3)n1	55	76	32*	-3
CN1CCN(C(=O)c2cc3nc(-c4ccccc4)cc(-c4ccccc4)n3n2)CC1	47	87	48	x
CCC(C)Sc1nc(O)c(Cc2ccccc2)c(=O)[nH]1 (centres undefined)	103	102	107	x
CCOC(=O)c1ccc(NC(=O)c2ccc3c(c2)OCO3)cc1	94	96	96	9
CCOC(=O)Nc1ccc2c(c1)N(C(=O)N1CCN(C)CC1)c1ccccc1S2	69	83	103	1
CCOc1ccccc1NC(=O)CN(c1ccc(OC)cc1)S(=O)(=O)c1c(C)noc1C	47	47*	88	93*
